Data published in ChEMBL document CHEMBL1138073, “Arylamide derivatives as allosteric inhibitors of the integrin alpha2beta1/type I collagen interaction” (Bioorg Med Chem Lett, 2006).
Active and inactive are the calls of the source. The rule behind the calls is not given here.

What was measured:
[1] = Inhibition of collagen binding to integrin alpha-2-beta-1 in intact platelets; set-up: species or system Homo sapiens
In short: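 Gel-filtered human platelets allowed to adhere to type I collagen immobilized on 96-well plates in presence of inhibitor; inhibition scored by number of bound platelets.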

[2] = Inhibition of collagen binding to integrin alpha-2-beta-1 by ELISA; set-up: species or system Homo sapiens
In short: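 Collagen type I (soluble) immobilized on 96-well plate; recombinant GST-tagged α2 I-domain added with increasing concentrations of inhibitor. Bound I-domain detected with peroxidase-conjugated anti-GST antibody, colorimetric read at 405 nm; IC50 derived from concentration series.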

[3] = tested on: Platelet; assay: Inhibition of collagen-induced platelet aggregation at 5 uM; format: functional, cell-based; settings: Homo sapiens

IC50 [1] | IC50 [2] | SMILES | Activity [3]
> 100 µM | > 50 µM | CC(C)(C)c1ccc(SCCN)c(NC(=O)c2cc(C(=O)Nc3cc(C(C)(C)C)ccc3SCCN)c(OCCN)cc2OCCN)c1 | 
3.4 µM | 4.8 µM | CC(C)(C)c1cc(NC(=O)c2cccc(C(=O)Nc3cc(C(C)(C)C)cc(NC(=O)[C@@H](N)Cc4ccc5ccccc5c4)c3SCCN)c2)c(SCCN)c(NC(=O)[C@@H](N)Cc2ccc3ccccc3c2)c1 | Active
16.9 µM | 19.7 µM | NCCSc1c(NC(=O)c2cccc(C(=O)Nc3cccc(NC(=O)[C@H](N)Cc4ccc5ccccc5c4)c3SCCN)c2)cccc1NC(=O)[C@H](N)Cc1ccc2ccccc2c1 | 
85.3 µM | > 50 µM | NCCSc1c(N)cccc1NC(=O)c1cccc(C(=O)Nc2cccc(NC(=O)[C@@H](N)Cc3ccc4ccccc4c3)c2SCCN)c1 | 
> 100 µM | > 50 µM | C[C@@H](N)C(=O)Nc1cc(C(C)(C)C)cc(NC(=O)c2cccc(C(=O)Nc3cc(C(C)(C)C)cc(NC(=O)[C@@H](C)N)c3SCCN)c2)c1SCCN | 
> 100 µM | > 50 µM | CC(C)(C)c1cc(NC(=O)c2cccc(C(=O)Nc3cc(C(C)(C)C)cc(NC(=O)[C@@H](N)CCCN=C(N)N)c3SCCN)c2)c(SCCN)c(NC(=O)[C@@H](N)CCCN=C(N)N)c1 | 
10.1 µM | 6.23 µM | NCCSc1c(NC(=O)c2cccc(C(=O)Nc3cccc(NC(=O)[C@@H](N)Cc4ccc5ccccc5c4)c3SCCN)c2)cccc1NC(=O)[C@@H](N)Cc1ccc2ccccc2c1 | 
> 100 µM | > 50 µM | NCCSc1c(N)cccc1NC(=O)c1cccc(C(=O)Nc2cccc(NC(=O)[C@H](N)Cc3cccnc3)c2SCCN)c1 | 
> 100 µM | > 50 µM | CC(C)(C)c1cc(NC(=O)CCCN)c(SCCN)c(NC(=O)c2cccc(C(=O)Nc3cc(C(C)(C)C)cc(NC(=O)CCCN)c3SCCN)c2)c1 | 
> 100 µM | > 50 µM | CC(C)(C)c1cc(NC(=O)CN)c(SCCN)c(NC(=O)c2cccc(C(=O)Nc3cc(C(C)(C)C)cc(NC(=O)CN)c3SCCN)c2)c1 | 
43.2 µM | > 50 µM | NCCOc1cc(C(=O)Nc2cccc(NC(=O)[C@H](N)Cc3ccccc3)c2SCCN)cc(C(=O)Nc2cccc(NC(=O)[C@H](N)Cc3ccccc3)c2SCCN)c1 | 
64.6 µM | > 50 µM | NCCSc1c(N)cccc1NC(=O)c1cccc(C(=O)Nc2cccc(NC(=O)[C@H](N)Cc3ccc4ccccc4c3)c2SCCN)c1 | 
14.4 µM | > 20 µM | CC(C)(C)c1cc(NC(=O)c2cccc(C(=O)Nc3cc(C(C)(C)C)cc(NC(=O)[C@H](N)Cc4ccc5ccccc5c4)c3SCCN)c2)c(SCCN)c(NC(=O)[C@H](N)Cc2ccc3ccccc3c2)c1 | 
17.3 µM | > 20 µM | CC(C)(C)c1cc(NC(=O)c2cccc(C(=O)Nc3cc(C(C)(C)C)cc(NC(=O)[C@H](N)Cc4c[nH]c5ccccc45)c3SCCN)c2)c(SCCN)c(NC(=O)[C@H](N)Cc2c[nH]c3ccccc23)c1 | 
> 100 µM | > 50 µM | CC(C)(C)c1cc(NC(=O)c2cccc(C(=O)Nc3cc(C(C)(C)C)cc(NC(=O)[C@H](N)Cc4cccnc4)c3SCCN)c2)c(SCCN)c(NC(=O)[C@H](N)Cc2cccnc2)c1 | 
